Read-outs that look alike come from different tables or passages of the source.
Experiments:
HepG2 [1] = assay: in vitro cytotoxicity assay; format: cell-based; details: Homo sapiens, HepG2, 72 h, read-out: IC50 (72 h)
In short: (§1)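 Cells grown in medium with 10% FBS and exposed to test compound for 72 h. Viability read by MTS or MTT stain, and IC50 derived from the readings.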

PANC-1 [2] = assay: in vitro cytotoxicity assay; format: cell-based; details: Homo sapiens, PANC-1, 48 h
AsPC-1 [3] = assay: in vitro cytotoxicity assay; format: cell-based; details: Homo sapiens, ASPC1, 48 h
A549 [4] = assay: in vitro cytotoxicity assay; format: cell-based, human
H441 [5] = assay: in vitro cytotoxicity assay; format: cell-based; details: Homo sapiens, NCI-H441, 72 h, read-out: IC50 (72 h)
In short: as §1

[6] = system: panel of human tumor cell lines; assay: panel of human tumor cell lines in vitro; format: cell-based
In short: as §1

[7] = metabolite identification/biotransformation, human liver microsomes; format: in vitro ADME
[8] = metabolite identification/biotransformation, rat liver microsomes; format: in vitro ADME
[9] = metabolite identification/biotransformation, mouse liver microsomes; format: in vitro ADME; details: 1 mg/ml protein, 5 µM drug, 1 mM NADPH, 37 °C
[10] = mouse pharmacokinetic study; format: in vivo; details: male, Balb/C, whole blood, 50 mg/kg
[11] = system: Hep 3B HCC tumor xenografts; assay: in vivo antitumor activity, subcutaneous Hep3B HCC xenograft in NSG mice; parameters: species or system mouse; details: female NSG mice, 50 mg/kg ip daily for 14 days
In short: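 Hep 3B hepatocellular carcinoma xenograft in mice, dosed per schedule. Paclitaxel positive control given iv at 24 mg/kg qd×5. Tumor growth inhibition, body weight and signs of toxicity monitored. Error given as SE computed from the average deviation.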

MDA-MB-231 = details: read-out: IC50 reported in the lit.; natural product, MDA-MB-231 (CCRC-60425) ref 1; cited from earlier work
LNCaP = details: read-out: IC50 reported in the lit.; natural product, LNCaP (CCRC-60088) ref 1; cited from earlier work
PANC-1 [12] = details: read-out: IC50 reported in the lit.; PANC-1 (48 h), ATCC, SRB assay ref 2f; cited from earlier work
AsPC-1 [13] = details: read-out: IC50 reported in the lit.; AsPC-1 (48 h), ATCC, SRB assay ref 2f; cited from earlier work
A549 [14] = details: read-out: IC50 reported in the lit.; A549 (12 h), KMUH ref 2c; cited from earlier work
H441 [15] = details: read-out: IC50 reported in the lit.; H441, KMUH ref 2c; cited from earlier work
Hep3B = details: 5% FBS, 48 h incubation, SRB stain ref 2a; cited from earlier work
HepG2 [16] = details: HepG2, 5% FBS, 48 h incubation, SRB stain ref 2a; cited from earlier work
H838 tumor cell line = H838 tumor cell line ref 23 (Ho et al., Biomed. Pharmacother. 2014); cited from earlier work
Hep 3B tumor model = details: initial tumor sizes 50–70 mm^3 ref 2a, 19; cited from earlier work
[17] = system: A549 subcutaneous xenografts; details: NOD/SCID mice, 2 weeks of oral 30 and 60 mg/kg ref 18; cited from earlier work

COC1=C(OC)[C@H](O)[C@H](C/C=C(\C)CC/C=C(\C)CCC=C(C)C)[C@@H](C)C1=O [Compound 1, Antroquinonol A]
IC50 (HepG2 [1]): > 25 µM | IC50 (PANC-1 [2]): > 25 µM | IC50 (AsPC-1 [3]): > 25 µM | fold more potent than previously reported (A549 [4]; A549): ~4 fold | IC50 (A549 [4]; Homo sapiens, A549, 12 h, A549 (12 h) (ATCC), 1 triplicate, 15 duplicate): 6.7 ± 2.5 µM | IC50 (H441 [5]): > 25 µM | fold less cytotoxic than reported for the natural product ([6]; cell lines of Table 1 except A549): 3–70 fold | cytotoxicity in tumor cell line panel ([6]; panel of Table 1): only micromolar activity | biotransformation in liver microsomes [7]: rapidly converted to a major metabolite | biotransformation in liver microsomes [8]: rapidly converted to a major metabolite | biotransformation in liver microsomes [9]: rapidly converted to a major metabolite | AUC(0-t) ([10]; ip): 2.29 ± 0.142 µM·h | Cmax ([10]; ip): 457 ± 45 nM | Tmax ([10]; ip): 4 ± 3 h | AUC(0-t) ([10]; po): 0.266 ± 0.088 µM·h | Cmax ([10]; po): 79 ± 52 nM | Tmax ([10]; po): 2 ± 1 h | tolerability [11]: generally well-tolerated with no overt signs of toxicity | weight loss [11]: ~4% | IC50 (MDA-MB-231): 2600 ± 50 nM | IC50 (LNCaP): 6.1 ± 0.07 µM | IC50 (PANC-1 [12]): 19 µM | IC50 (AsPC-1 [13]): 20 µM | IC50 (A549 [14]): 25 µM | IC50 (H441 [15]): 25 µM | GI50 (Hep3B): > 30 µM | GI50 (HepG2 [16]): 220 nM | IC50 (H838 tumor cell line): ~3000 nM | antitumor activity reported in the literature (Hep 3B tumor model): statistically significant antitumor activity | antitumor effect reported [17]: tumor growth suppression
